Active and inactive are the calls of the source. The calls are words filed in the database; no cut-off is given here.
How the values were obtained:
Integrin alpha-5/beta-1 [1] = molecular target: T1, Integrin alpha-5/beta-1 (Homo sapiens, UniProt P05556+P08648); assay: Inhibition of fibronectin binding to alpha5beta1 isolated from human K562 cells incubated for 1 hr by […] competitive solid-phase binding assay; type: tissue-based
Summary of the method: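 Plates coated overnight at 4 °C in carbonate buffer pH 9.6 with fibronectin 0.5 µg/mL (αvβ3, αvβ6, α5β1), fibrinogen 10 µg/mL (αIIbβ3, αvβ5) or ICAM-1 (αLβ2). Blocked 1 h in buffer containing Ca/Mg/Mn 1 mM each and 1% BSA. Purified integrin (3–10 µg/mL) incubated with compound (10⁻⁴–10⁻¹⁰ M) 1 h at room temperature. Bound integrin detected with primary antibody then AlexaFluor488 secondary, Ex485/Em535. Duplicate, at least three repeats.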

SK-MEL-24 = assay: Toxicity in human SK-MEL-24 cells assessed as induction of cell necrosis and/or apoptosis incubated for 3 hrs by annexin V-PE and 7-AAD staining based by flow cytometry; settings: sk-mel-24, 3 h
Summary of the method: (§1)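 After 3 h incubation, cells resuspended in complete medium and stained with annexin V-PE/7-AAD reagent for 20 min at room temperature in the dark. Flow cytometry sorted cells into viable, early apoptotic and late apoptotic/necrotic populations.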

MCF7 = assay: Toxicity in human MCF7 cells assessed as induction of cell necrosis and/or apoptosis incubated for 3 hrs by annexin V-PE and 7-AAD staining based by flow cytometry; settings: mcf7, 3 h; summary of the method: as §1
HT-29 = assay: Toxicity in human HT-29 cells assessed as induction of cell necrosis and/or apoptosis incubated for 3 hrs by annexin V-PE and 7-AAD staining based by flow cytometry; settings: ht-29, 3 h; summary of the method: as §1
K562 = assay: Toxicity in human K562 cells assessed as induction of cell necrosis and/or apoptosis incubated for 3 hrs by annexin V-PE and 7-AAD staining based by flow cytometry; settings: k562, 3 h; summary of the method: as §1
HEL = assay: Toxicity in human HEL cells assessed as induction of cell necrosis and/or apoptosis incubated for 3 hrs by annexin V-PE and 7-AAD staining based by flow cytometry; summary of the method: as §1
Integrin alpha-V/beta-3 [2] = molecular target: T2, Integrin alpha-V/beta-3 (Homo sapiens, UniProt P05106+P06756); assay: Antagonist activity at alphaVbeta3 in human SK-MEL-24 cells assessed as reduction in cell adhesion to fibronectin pre-incubated for 30 mins before fibronectin and further incubated for 1 hr by nitrophenyl-N-acetyl-beta-D-glucosaminide substrate based chromogenic assay
Summary of the method: (§2)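 Compound or methanol vehicle pre-incubated with cells for 30 min at room temperature. Cells then plated on wells coated overnight at 4 °C with fibronectin 10 µg/mL (SK-MEL-24, K562, HT-29) or fibrinogen 10 µg/mL (MCF7, HEL). Seeding was 50,000 cells/well, or 100000 for HEL. Adhesion ran 1 h at room temperature. Wells washed with 1% BSA/PBS. Quadruplicate, at least three repeats.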

Integrin alpha-V/beta-5 [3] = molecular target: T3, Integrin alpha-V/beta-5 (Homo sapiens, UniProt P06756+P18084); assay: Agonist activity at alphaVbeta5 in human MCF7 cells assessed as increase in cell adhesion to fibrinogen pre-incubated for 30 mins before fibrinogen and further incubated for 1 hr by nitrophenyl-N-acetyl-beta-D-glucosaminide substrate based chromogenic assay
Summary of the method: (§3)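 Compound or methanol vehicle pre-incubated with cells for 30 min at room temperature. Cells then plated on wells coated overnight at 4 °C with fibronectin 10 µg/mL (SK-MEL-24, K562, HT-29) or fibrinogen 10 µg/mL (MCF7, HEL). Seeding was 50,000 cells/well, or 100000 for HEL. Adhesion ran 1 h at room temperature. Wells washed with 1% BSA/PBS. Adherent cells read by hexosaminidase substrate, absorbance 405 nm. Quadruplicate, at least three repeats.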

Integrin alpha-V/beta-5 [4] = molecular target: T3, Integrin alpha-V/beta-5; assay: Antagonist activity at alphaVbeta5 in human MCF7 cells assessed as reduction in cell adhesion to fibrinogen pre-incubated for 30 mins before fibrinogen and further incubated for 1 hr by nitrophenyl-N-acetyl-beta-D-glucosaminide substrate based chromogenic assay; summary of the method: as §2
Integrin alpha-V/beta-6 [5] = molecular target: T4, Integrin alpha-V/beta-6 (Homo sapiens, UniProt P06756+P18564); assay: Agonist activity at alphaVbeta6 in human HT-29 cells assessed as increase in cell adhesion to fibronectin pre-incubated for 30 mins before fibronectin and further incubated for 1 hr by nitrophenyl-N-acetyl-beta-D-glucosaminide substrate based chromogenic assay; summary of the method: as §3
Integrin alpha-V/beta-6 [6] = molecular target: T4, Integrin alpha-V/beta-6; assay: Antagonist activity at alphaVbeta6 in human HT-29 cells assessed as reduction in cell adhesion to fibronectin pre-incubated for 30 mins before fibronectin and further incubated for 1 hr by nitrophenyl-N-acetyl-beta-D-glucosaminide substrate based chromogenic assay; summary of the method: as §2
Integrin alpha-5/beta-1 [7] = molecular target: T1, Integrin alpha-5/beta-1; assay: Antagonist activity at alpha5beta1 in human K562 cells assessed as reduction in cell adhesion to fibronectin pre-incubated for 30 mins before fibronectin and further incubated for 1 hr by nitrophenyl-N-acetyl-beta-D-glucosaminide substrate based chromogenic assay; summary of the method: as §3
[8] = molecular target: T5, Integrin alpha-IIb/beta-3 (Homo sapiens, UniProt P05106+P08514); assay: Agonist activity at alpha2bbeta3 in human HEL cells assessed as increase in cell adhesion to fibrinogen pre-incubated for 30 mins before fibrinogen and further incubated for 1 hr by nitrophenyl-N-acetyl-beta-D-glucosaminide substrate based chromogenic assay; summary of the method: as §2
[9] = molecular target: T5, Integrin alpha-IIb/beta-3; assay: Antagonist activity at alpha2bbeta3 in human HEL cells assessed as reduction in cell adhesion to fibrinogen pre-incubated for 30 mins before fibrinogen and further incubated for 1 hr by nitrophenyl-N-acetyl-beta-D-glucosaminide substrate based chromogenic assay; summary of the method: as §2
Integrin alpha-4/beta-1 [10] = molecular target: T6, Integrin alpha-4/beta-1 (Homo sapiens, UniProt P05556+P13612); assay: Antagonist activity at alpha4beta1 in human Jurkat E6.1 cells assessed as reduction in cell adhesion to VCAM1 pre-incubated for 30 mins before VCAM1 and further incubated for 30 mins by […]; type: cell-based
[11] = molecular target: T7, Integrin alpha-L/beta-2 (LFA-1) (Homo sapiens, UniProt P05107+P20701); assay: Agonist activity at alphaLbeta2 in human Jurkat E6.1 cells assessed as increase in cell adhesion to ICAM1 pre-incubated for 30 mins before ICAM1 and further incubated for 30 mins by […]; type: cell-based
Summary of the method: (§4)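 Jurkat E6.1 cells labelled with CellTracker green CMFDA (12.5 µM, 30 min, 37 °C), washed, then pre-incubated 30 min at 37 °C with compound or methanol. Plated at 500,000/well on VCAM-1 (α4β1) or ICAM-1 (αLβ2) coated wells (5 µg/mL) for 30 min at 37 °C. Cells lysed in 0.5% Triton X-100; fluorescence read Ex485/Em535. Quadruplicate, at least three repeats.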

[12] = molecular target: T7, Integrin alpha-L/beta-2 (LFA-1); assay: Antagonist activity at alphaLbeta2 in human Jurkat E6.1 cells assessed as reduction in cell adhesion to ICAM1 pre-incubated for 30 mins before ICAM1 and further incubated for 30 mins by […]; type: cell-based; summary of the method: as §4
Integrin alpha-V/beta-3 [13] = molecular target: T2, Integrin alpha-V/beta-3; assay: Inhibition of fibronectin binding to human recombinant alphaVbeta3 expressed in HEK293 cells incubated for 1 hr by […] competitive solid-phase binding assay; type: cell-based
Integrin alpha-V/beta-5 [14] = molecular target: T3, Integrin alpha-V/beta-5; assay: Inhibition of fibrinogen binding to alphaVbeta5 isolated form human mCf7 cells incubated for 1 hr by […] competitive solid-phase binding assay
Integrin alpha-V/beta-6 [15] = molecular target: T4, Integrin alpha-V/beta-6; assay: Inhibition of fibronectin binding to alphaVbeta6 isolated form human HT-29 cells incubated for 1 hr by […] competitive solid-phase binding assay; type: tissue-based
Integrin alpha-4/beta-1 [16] = molecular target: T6, Integrin alpha-4/beta-1; assay: Inhibition of fibronectin binding to […] isolated from human Jurkat E6.1 cells incubated for 1 hr by scintillation-proximity assay based competitive solid-phase binding assay; type: tissue-based
Integrin alpha-5/beta-1 [17] = molecular target: T1, Integrin alpha-5/beta-1; assay: Antagonist activity at alpha5beta1 in human K562 cells assessed as assessed as reduction in ERK1/2 phosphorylation at 1 to 100 nM by Western blot analysis; type: cell-based; settings: filed as antagonist, dose 1-100 nM
Integrin alpha-4/beta-1 [18] = molecular target: T6, Integrin alpha-4/beta-1; assay: Antagonist activity at alpha4beta1 in human Jurkat E6.1 cells assessed as reduction in VCAM-1 induced ERK1/2 phosphorylation at 1 to 100 nM by Western blot analysis; type: cell-based; settings: filed as antagonist, dose 1-100 nM
Integrin alpha-4/beta-1 [19] = molecular target: T6, Integrin alpha-4/beta-1; assay: Antagonist activity at alpha4beta1 in human Jurkat E6.1 cells assessed as reduction in VCAM-1 induced ERK1/2 phosphorylation at 1 to 100 pM by Western blot analysis; type: cell-based; settings: filed as antagonist, dose 1-100 pM
Integrin alpha-4/beta-1 [20] = molecular target: T6, Integrin alpha-4/beta-1; assay: Antagonist activity at alpha4beta1 in human Jurkat E6.1 cells assessed as reduction in exposure of HUTS-21 epitope measured by mAb binding; type: cell-based; settings: filed as antagonist
Summary of the method: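 Jurkat E6.1 cells at 10⁶/mL in 1% BSA/HBSS incubated 30 min at 37 °C with compound. PE-labelled HUTS-21 mAb then added for 45 min at room temperature. Cells washed, 10,000 analysed by flow cytometry. MFI corrected to isotype control set to 0. Four independent experiments in duplicate.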

[21] = molecular target: T5, Integrin alpha-IIb/beta-3; assay: Inhibition of fibrinogen binding to alpha2bbeta3 isolated from human HEL cells incubated for 1 hr by […] competitive solid-phase binding assay
Integrin alpha-4/beta-1 [22] = molecular target: T6, Integrin alpha-4/beta-1; assay: Agonist activity at alpha4beta1 in human Jurkat E6.1 cells assessed as increase in cell adhesion to VCAM1 pre-incubated for 30 mins before VCAM1 and further incubated for 30 mins by […]; type: cell-based; summary of the method: as §4
Integrin alpha-V/beta-3 [23] = molecular target: T2, Integrin alpha-V/beta-3; assay: Agonist activity at alphaVbeta3 in human SK-MEL-24 cells assessed as increase in cell adhesion to fibronectin at 2 to 10 ug/ml pre-incubated for 30 mins and further incubated for 1 hr by nitrophenyl-N-acetyl-beta-D-glucosaminide substrate based chromogenic assay; settings: filed as agonist, dose 2-10 µg/ml, time 90.0 min
Integrin alpha-V/beta-3 [24] = molecular target: T2, Integrin alpha-V/beta-3; assay: Agonist activity at alphaVbeta3 in human SK-MEL-24 cells assessed as increase in cell adhesion to fibronectin at 10 ug/ml pre-incubated for 30 mins and further incubated for 1 hr in presence of in presence of integrin antagonist c(-RGDfV) by nitrophenyl-N-acetyl-beta-D-glucosaminide substrate based chromogenic assay; settings: dose 10.0 µg/ml, time 90.0 min
Integrin alpha-V/beta-3 [25] = molecular target: T2, Integrin alpha-V/beta-3; assay: Agonist activity at alphaVbeta3 in human SK-MEL-24 cells assessed as increase in cell adhesion to fibronectin at 10 ug/ml pre-incubated for 30 mins and further incubated for 1 hr in presence of neutralizing antibody against the alphaV integrin subunit by nitrophenyl-N-acetyl-beta-D-glucosaminide substrate based chromogenic assay; settings: dose 10.0 µg/ml, time 90.0 min
Integrin alpha-V/beta-3 [26] = molecular target: T2, Integrin alpha-V/beta-3; assay: Agonist activity at human alphaVbeta3 expressed in HEK293 cells assessed as increase in ERK1/2 phosphorylation by Western blot analysis; type: cell-based; settings: filed as agonist

Compound | IC50 (Integrin alpha-5/beta-1 [1]) | Activity (SK-MEL-24) | Activity (MCF7) | Activity (HT-29) | Activity (K562) | Activity (HEL) | EC50 (Integrin alpha-V/beta-5 [3]) | EC50 (Integrin alpha-V/beta-6 [5]) | IC50 (Integrin alpha-V/beta-6 [6]) | EC50 [8] | IC50 [9] | IC50 (Integrin alpha-4/beta-1 [10]) | EC50 [11] | IC50 [12] | IC50 (Integrin alpha-V/beta-3 [13]) | IC50 (Integrin alpha-V/beta-5 [14]) | IC50 (Integrin alpha-V/beta-6 [15]) | IC50 (Integrin alpha-4/beta-1 [16]) | also measured
Cc1ccccc1NC(=O)N1C(=O)C[C@H]1C(=O)O | 0.114 µM | Non-Toxic | Non-Toxic | Non-Toxic | Non-Toxic | Non-Toxic | > 5 µM | > 5 µM | > 5 µM | > 5 µM | > 5 µM | 0.00139 µM | > 5 µM | > 5 µM | 0.285 µM | > 1 µM | > 1 µM | 0.0011 µM | IC50 (Integrin alpha-V/beta-3 [2]): 0.352 µM; IC50 (Integrin alpha-V/beta-5 [4]): > 5 µM; IC50 (Integrin alpha-5/beta-1 [7]): 0.158 µM; Activity (Integrin alpha-5/beta-1 [17]): Dose-dependent effect; Activity (Integrin alpha-4/beta-1 [18]): Active; Activity (Integrin alpha-4/beta-1 [19]): Dose-dependent effect; Activity (Integrin alpha-4/beta-1 [20]): Dose-dependent effect
NCc1ccc(NC(=O)N2C(=O)CC2CC(=O)NCC(=O)O)cc1.O=C(O)C(F)(F)F (centres undefined) | > 1 µM | Non-Toxic | Non-Toxic | Non-Toxic | Non-Toxic | Non-Toxic | 0.505 µM | > 5 µM | > 5 µM | > 5 µM | > 5 µM | > 5 µM | > 5 µM | > 5 µM | 0.0012 µM | 0.104 µM | > 1 µM | > 1 µM | IC50 [21]: > 1 µM; EC50 (Integrin alpha-4/beta-1 [22]): > 5 µM; Activity (Integrin alpha-V/beta-3 [23]): Dose-dependent effect; Activity (Integrin alpha-V/beta-3 [24]): inactive; Activity (Integrin alpha-V/beta-3 [25]): inactive; Activity (Integrin alpha-V/beta-3 [26]): Dose-dependent effect

Source: ChEMBL document CHEMBL4680084, “New β-Lactam Derivatives Modulate Cell Adhesion and Signaling Mediated by RGD-Binding and Leukocyte Integrins” (J Med Chem, 2016)
